From ChEMBL document CHEMBL1123016, “Synthesis and biological activities of analogues of angiotensins II and III containing O-methyltyrosine and D-tryptophan” (J Med Chem, 1985)
Square brackets hold non-standard residues; d marks the D form. Peptide text beside a SMILES is read from it. Sar = CNCC(=O)O

What was measured:
[1] = species on record: Rattus norvegicus; experiment: Compound was tested for agonist activity in rat isolated uterus assay; type: functional
How it was run: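 Uteri from diethylstilbestrol-primed female Sprague-Dawley rats (150-250 g). Peptides were stored lyophilized at -20 °C, with 1 mg/mL stock solutions made weekly and assay dilutions made daily. Tissue was challenged every 12 min. Agonist activity is expressed relative to ANG II = 100%, as mean ± SEM with the number of animals.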

[2] = species on record: Rattus norvegicus; experiment: Compound was tested for antagonist activity in rat isolated uterus assay; pA2 is the negative logarithm of the concentration of antagonist that reduces the response to an ED50 dose of angiotensin II to the response to half the ED50 dose; type: functional; conditions: read-out: pA2 (converted)
How it was run: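 Isolated uterus from diethylstilbestrol-primed female Sprague-Dawley rats (150-250 g), challenged every 12 min. Antagonist was given 2 min before an ED50 dose of ANG II. Where antagonism appeared non-competitive, each tissue received a single "pA2 dose" and the ANG II response was measured after 2 min (mean of four determinations). Otherwise values are mean ± SEM (number of animals).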

Question: For CC[C@H](C)[C@H](NC(=O)[C@H](Cc1ccc(OC)cc1)NC(=O)[C@@H](NC(=O)[C@H](CCCN=C(N)N)NC(=O)CNC)C(C)C)C(=O)N[C@@H](Cc1c[nH]cn1)C(=O)N1CCC[C@H]1C(=O)N[C@@H](Cc1ccccc1)C(=O)O, which Activity [1] is on record?
Answer: <0.1%

Question: What about the Kb [2] of the same compound?
Answer: 7.94 nM

Question: CC[C@H](C)[C@H](NC(=O)[C@H](Cc1ccc(O)cc1)NC(=O)[C@@H](NC(=O)[C@@H](N)CCCN=C(N)N)C(C)C)C(=O)N[C@@H](Cc1c[nH]cn1)C(=O)N1CCC[C@H]1C(=O)N[C@@H](Cc1c[nH]c2ccccc12)C(=O)O was tested. Which Activity [1] did it give?
Answer: <0.1%

Question: And the Kb [2]?
Answer: 200 nM

Question: Which results are given for CC[C@H](C)[C@H](NC(=O)[C@@H]1CCCN1C(=O)[C@H](Cc1c[nH]cn1)NC(=O)[C@@H](NC(=O)[C@H](Cc1ccc(OC)cc1)NC(=O)[C@@H](NC(=O)[C@H](CCCN=C(N)N)NC(=O)CNC)C(C)C)[C@@H](C)CC)C(=O)O?
Answer: Activity [1]: <0.1%; Kb [2]: 63.1 nM

Question: What does the source list for CC[C@H](C)[C@H](NC(=O)[C@H](Cc1ccc(OC)cc1)NC(=O)[C@@H](NC(=O)[C@@H](N)CCCN=C(N)N)C(C)C)C(=O)N[C@@H](Cc1c[nH]cn1)C(=O)N1CCC[C@H]1C(=O)N[C@@H](Cc1ccccc1)C(=O)O?
Answer: Activity [1]: <0.1%; Kb [2]: > 1000 nM

Question: What does the source list for CC[C@H](C)[C@H](NC(=O)[C@H](Cc1ccc(OC)cc1)NC(=O)[C@@H](NC(=O)[C@H](CCCN=C(N)N)NC(=O)CNC)C(C)C)C(=O)N[C@@H](Cc1c[nH]cn1)C(=O)N1CCC[C@H]1C(=O)N[C@@H](Cc1c[nH]c2ccccc12)C(=O)O?
Answer: Activity [1]: <0.1%; Kb [2]: 79.4 nM

Question: Which results are given for CC[C@H](C)[C@H](NC(=O)[C@H](Cc1ccc(OC)cc1)NC(=O)[C@@H](NC(=O)[C@@H](N)CCCN=C(N)N)C(C)C)C(=O)N[C@@H](Cc1c[nH]cn1)C(=O)N1CCC[C@H]1C(=O)N[C@@H](Cc1c[nH]c2ccccc12)C(=O)O?
Answer: Activity [1]: <0.1%; Kb [2]: > 1000 nM

Question: For CC[C@H](C)[C@H](NC(=O)[C@@H]1CCCN1C(=O)[C@H](Cc1c[nH]cn1)NC(=O)[C@@H](NC(=O)[C@H](Cc1ccc(OC)cc1)NC(=O)[C@@H](NC(=O)[C@@H](N)CCCN=C(N)N)C(C)C)[C@@H](C)CC)C(=O)O, which Activity [1] is on record?
Answer: <0.1%

Question: And the Kb [2]?
Answer: > 1000 nM

Question: How did the Activity [1] turn out when CC[C@H](C)[C@H](NC(=O)[C@H](Cc1ccc(O)cc1)NC(=O)[C@@H](NC(=O)[C@H](CCCN=C(N)N)NC(=O)CNC)C(C)C)C(=O)N[C@@H](Cc1c[nH]cn1)C(=O)N1CCC[C@H]1C(=O)N[C@@H](Cc1c[nH]c2ccccc12)C(=O)O was run?
Answer: <0.1%

Question: And the Kb [2]?
Answer: 20 nM

Question: How did the Activity [1] turn out when CC[C@H](C)[C@H](NC(=O)[C@@H]1CCCN1C(=O)[C@H](Cc1c[nH]cn1)NC(=O)[C@@H](NC(=O)[C@H](Cc1ccc(O)cc1)NC(=O)[C@@H](NC(=O)[C@H](CCCN=C(N)N)NC(=O)CNC)C(C)C)[C@@H](C)CC)C(=O)O was run?
Answer: <0.1%

Question: What about the Kb [2] of the same compound?
Answer: 2 nM

Question: With CC[C@H](C)[C@H](NC(=O)[C@H](Cc1c[nH]c2ccccc12)NC(=O)[C@@H](NC(=O)[C@@H](N)CCCN=C(N)N)C(C)C)C(=O)N[C@@H](Cc1c[nH]cn1)C(=O)N1CCC[C@H]1C(=O)N[C@@H](Cc1ccccc1)C(=O)O (H-RVWIHPF-OH) as the compound, how does the Activity [1] read?
Answer: <0.1%

Question: What about the Kb [2] of the same compound?
Answer: > 1000 nM

Question: CC[C@H](C)[C@H](NC(=O)[C@@H]1CCCN1C(=O)[C@H](Cc1c[nH]cn1)NC(=O)[C@@H](NC(=O)[C@H](Cc1c[nH]c2ccccc12)NC(=O)[C@@H](NC(=O)[C@@H](N)CCCN=C(N)N)C(C)C)[C@@H](C)CC)C(=O)O (H-RVWIHPI-OH) was tested. Which Activity [1] did it give?
Answer: <0.1%

Question: What about the Kb [2] of the same compound?
Answer: > 1000 nM

Question: CC[C@H](C)[C@H](NC(=O)[C@H](Cc1c[nH]c2ccccc12)NC(=O)[C@@H](NC(=O)[C@H](CCCN=C(N)N)NC(=O)CNC)C(C)C)C(=O)N[C@@H](Cc1c[nH]cn1)C(=O)N1CCC[C@H]1C(=O)N[C@@H](Cc1ccccc1)C(=O)O (H-[Sar]RVWIHPF-OH) was tested. Which Activity [1] did it give?
Answer: <0.1%

Question: What about the Kb [2] of the same compound?
Answer: > 1000 nM
